Published values gathered from unrelated publications.
Target: Focal adhesion kinase 1 (PTK2, Homo sapiens, UniProt Q05397)

SMILES	assay	conditions	quantity	result
Cc1cnc(NC2CCOCC2)nc1-n1cnc(C(=O)NC(CN)c2cc(F)cc(Cl)c2)c1 (stereo not drawn)	enzyme activity, inhibitor, radiometric	1 µM	remaining activity	102%
C[C@@H]1CN(c2cc(-c3nn(C)c4ccc(OC5(C)CC5)cc34)ncn2)C[C@H](C)O1	cell-free assay, competition with immobilised ligand	1 µM	remaining binding	95%
Oc1cccc(-c2nc(N3CCOCC3)c3oc4ncccc4c3n2)c1	cell-free assay	0.5 µM	remaining signal	93.5%
Cc1ccc(NC(=O)c2ccc(CN3CCN(C)CC3)cc2)cc1Nc1nccc(-c2cncc(-c3oncc3C)c2)n1	enzyme activity, inhibitor	0.5 µM	remaining activity	≤ 50%
CN1CC(Oc2cnc(C#N)cc2-c2ccn3nc(NC(=O)C4CC4)cc3c2)C1	enzyme activity, inhibitor	1 µM	inhibition	1%
Cc1ccc(C(=O)NCc2ccsc2)cc1C#Cc1cn(C(C)C)c2ncnc(N)c12	enzyme activity, inhibitor	1 µM	activity vs control	79%
CCCS(=O)(=O)Nc1ccc(F)c(C(=O)c2c[nH]c3ncc(-c4ccc(Cl)cc4)cc23)c1F	enzyme activity, inhibitor	1 µM	inhibition	< 10%
O=C(CSc1nc2nccnc2c(=O)n1CCc1ccccc1)Nc1nccs1	enzyme activity, inhibitor	10 µM	inhibition	6%
Cc1nc(C2CCN(C(=O)c3ccc(OC(F)(F)F)cc3N)CC2)c2ncc(N3CCN(C)CC3)cc2n1	cell-free assay, competition with immobilised ligand	1 µM	remaining binding	91%
COc1cc(-c2cc(-c3ccc(N4CCNCC4)cc3)cnc2C)cc(OC)c1OC	enzyme activity, inhibitor	0.1 µM	inhibition	26%
C=CC(=O)Nc1cc(Nc2nccc(Nc3cc(Cl)c(F)cc3C(C)(C)O)n2)c(OC)cc1N1CC[C@@H](N(C)C)C1	enzyme activity, inhibitor	1 µM	inhibition	74%
CCN(CC)c1ccc(C2=NNC(=O)CC2C)cc1[N+](=O)[O-] (stereo not drawn)	enzyme activity, inhibitor	10 µM	remaining activity	96%
N#CC1(c2ccccn2)CCN(Cc2cc(C(=O)N3CCCC3)c(=O)n3ccccc23)CC1	cell-free assay, competition with immobilised ligand	1 µM	remaining binding	89%
Cc1cnn2ncc(-c3ccnc(N(C)C)n3)c2c1	cell-free assay	1 µM	remaining signal	92%
CSc1cccnc1N1CCN(Cc2nc3ccccc3[nH]2)CC1	cell-free assay, competition with immobilised ligand	1 µM	remaining binding	100%
O=C1NC(=O)c2cc(Nc3ccc(F)cc3)c(Nc3ccc(F)cc3)cc21	cell-free assay	0.5 µM	remaining signal	96%
CC(C)(O)[C@H]1CC[C@H](Nc2ccc3ncc(-c4cccc(C(F)(F)F)c4)n3n2)CC1	enzyme activity, inhibitor	1 µM	remaining activity	83.5%
Nc1nc(Nc2ccc(S(N)(=O)=O)cc2)nn1C(=O)c1c(F)cccc1F	cell-free assay	0.5 µM	remaining signal	95.5%
COc1cc2ncnc(Nc3ccc(Oc4ccccc4)c(C)c3C)c2cc1OC	enzyme activity, inhibitor	1 µM	inhibition	-1%
N[C@@H]1CCN(c2nccc(-c3cnn4ncccc34)n2)C1	cell-free assay	1 µM	remaining signal	97%
Cc1ccc(Nc2nccc(N(C)c3ccc4c(C)n(C)nc4c3)n2)cc1S(N)(=O)=O	enzyme activity, inhibitor	10 µM	inhibition	73%
Cc1[nH]c(/C=C2\C(=O)Nc3ccc(F)cc32)c(C)c1C(=O)N[C@H]1CCN(C(=O)N(C)C)C1	enzyme activity, inhibitor	0.1 µM	remaining activity	88%
COCCOc1nc(-c2ccc(Cl)nc2)nc2c1CN(C(=O)c1ncn3ccccc13)CC2	cell-free assay, competition with immobilised ligand	0.1 µM	remaining binding	99%
c1nc2c(Nc3ccc4c(c3)OCCO4)nc(Nc3ccc4c(c3)OCCO4)nc2[nH]1	enzyme activity, inhibitor	10 µM	activity vs control	58%
O=S(=O)(NC1CCC(c2cc(F)ccc2F)(S(=O)(=O)c2ccc(Cl)cc2)CC1)C(F)(F)F (stereo not drawn)	cell-free assay, competition with immobilised ligand	1 µM	remaining binding	90%
O=C(Nc1cnn(-c2csc(C(=O)NC3COC3)c2)c1)Nc1ccccc1Cl	enzyme activity, inhibitor	5 µM	remaining activity	95.7%
C[C@H](c1cccc(C#N)c1)n1cc(Cl)cc(C(N)=O)c1=N	cell-free assay, competition with immobilised ligand	1 µM	remaining binding	100%
CC(C)(C)c1nc(-c2cccc(NS(=O)(=O)c3c(F)cccc3F)c2F)c(-c2ccnc(N)n2)s1	enzyme activity, inhibitor, radiometric	1 µM	remaining activity	89%
CCOC(=O)c1cc2cc(-c3cc(C(=O)NCc4ccc(C(=O)O)cc4)nn3C)ccc2[nH]1	cell-free assay, competition with immobilised ligand	0.1 µM	remaining binding	94%
COc1ccnn2ncc(-c3ccnc(N(C)C)n3)c12	cell-free assay	1 µM	remaining signal	100%
